Assay [1] addresses T1, Angiotensin-converting enzyme (Oryctolagus cuniculus) (UniProt P12822).
T1 sequence (whole entry): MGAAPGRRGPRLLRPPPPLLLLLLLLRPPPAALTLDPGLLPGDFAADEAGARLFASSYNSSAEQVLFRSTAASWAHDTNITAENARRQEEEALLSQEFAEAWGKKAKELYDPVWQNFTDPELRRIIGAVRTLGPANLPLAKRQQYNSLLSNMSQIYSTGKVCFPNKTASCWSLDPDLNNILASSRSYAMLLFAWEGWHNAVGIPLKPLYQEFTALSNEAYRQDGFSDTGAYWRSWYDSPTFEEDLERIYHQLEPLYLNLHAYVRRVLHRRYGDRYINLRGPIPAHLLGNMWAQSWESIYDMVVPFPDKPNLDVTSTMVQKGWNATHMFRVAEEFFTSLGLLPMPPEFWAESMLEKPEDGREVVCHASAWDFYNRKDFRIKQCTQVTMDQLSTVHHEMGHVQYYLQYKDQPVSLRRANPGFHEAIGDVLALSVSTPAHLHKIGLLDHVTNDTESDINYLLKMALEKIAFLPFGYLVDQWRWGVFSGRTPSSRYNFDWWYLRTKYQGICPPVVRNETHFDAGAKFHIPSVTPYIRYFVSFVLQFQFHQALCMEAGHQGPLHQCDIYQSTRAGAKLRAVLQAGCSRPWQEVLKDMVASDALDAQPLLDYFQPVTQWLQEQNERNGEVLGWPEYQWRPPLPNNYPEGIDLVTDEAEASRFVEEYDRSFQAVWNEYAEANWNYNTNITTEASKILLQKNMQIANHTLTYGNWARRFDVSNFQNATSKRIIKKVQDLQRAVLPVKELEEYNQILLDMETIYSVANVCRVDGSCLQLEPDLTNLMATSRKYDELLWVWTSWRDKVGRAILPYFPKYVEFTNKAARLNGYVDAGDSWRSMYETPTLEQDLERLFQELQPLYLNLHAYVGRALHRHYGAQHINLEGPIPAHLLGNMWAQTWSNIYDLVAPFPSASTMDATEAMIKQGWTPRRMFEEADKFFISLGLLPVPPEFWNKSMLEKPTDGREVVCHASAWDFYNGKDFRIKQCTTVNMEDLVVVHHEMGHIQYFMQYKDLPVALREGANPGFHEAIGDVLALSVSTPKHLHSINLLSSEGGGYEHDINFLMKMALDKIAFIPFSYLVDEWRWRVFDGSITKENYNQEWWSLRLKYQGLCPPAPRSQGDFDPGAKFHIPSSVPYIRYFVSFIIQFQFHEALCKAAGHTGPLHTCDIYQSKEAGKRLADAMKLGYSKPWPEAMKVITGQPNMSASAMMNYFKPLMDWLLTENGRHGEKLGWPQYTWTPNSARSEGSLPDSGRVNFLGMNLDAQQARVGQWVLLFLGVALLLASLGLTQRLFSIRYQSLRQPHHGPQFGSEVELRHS
Briefly: (§1) Inhibition of rabbit lung ACE using hippuryl-histidyl-leucine as substrate assessed as release of hippuric acid incubated for 10 mins prior to substrate addition measured after 30 mins by spectrophotometry.

The subject of a further assay is HEK293. The assay can be described thus: Cytotoxicity against human HEK293 cells after 24 hrs by MTT assay. Format: cell-based. The settings on record: HEK293, 24 h. In short, it runs like this: (§2)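 Cells kept in DMEM with 10% heat-inactivated FBS, penicillin, streptomycin and 2 mM L-glutamine at 37 °C, 5% CO2, passaged every 2–3 days. 1 × 10^4 cells/well seeded, grown 24 h, then exposed to compounds (10 µM–1000 µM) beside vehicle control for 24 h. MTT added for 4 h, formazan dissolved in DMSO, absorbance read at 540 nm; survival versus control, EC50 by probit analysis.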

In assay [2] the target is T2, Angiotensin-converting enzyme (Oryctolagus cuniculus, UniProt P12822).
T2 sequence (P12822 whole entry): T1 sequence (whole entry)
The description is as §1.

In another assay the test system is A549. The assay can be described thus: Cytotoxicity against human A549 cells after 24 hrs by MTT assay. The settings on record: A549, 24 h. Format: cell-based. An outline of the steps:
as §2
A general note: Formazan colour is commonly taken as a measure of viable cells.

Calls of active or inactive are those of the source. No cut-off for these calls is given here.

Take `CCOC(=O)C1=C(C)NC(C)=C(C(=O)OCC)C1c1cc(Br)cc(Br)c1OCC#CCN1CCN(C)CC1`: the inhibition entry in assay [1] is “inactive”.

On to `CCOC(=O)C1=C(C)NC(C)=C(C(=O)OCC)C1c1cc(Br)cc(Br)c1OCc1cn(CC(=O)NC2CC2)nn1`, for which, in assay [1], the inhibition entry is “inactive”.

With `CCOC(=O)C1=C(C)NC(C)=C(C(=O)OCC)C1c1cccc(OC)c1OCC#CCN1CCN(c2ccccc2)CC1`, the inhibition result in assay [1] is “inactive”.

`CCOC(=O)C1=C(C)NC(C)=C(C(=O)OCC)C1c1cc(Br)ccc1OCC#CCN1CCN(c2ccccn2)CC1`: the inhibition entry in assay [1] is “inactive”.

As to `CCOC(=O)C1=C(C)NC(C)=C(C(=O)OCC)C1c1cc(Br)cc(Br)c1OCC#CCN1CCN(c2ccc(F)cc2)CC1`, the inhibition result in assay [1] was “inactive”.

As to `CCOC(=O)C1=C(C)NC(C)=C(C(=O)OCC)C1c1cc(Br)ccc1OCC#CCN1CCOCC1`, in assay [1], the inhibition result was “inactive”.

Regarding `CCOC(=O)C1=C(C)NC(C)=C(C(=O)OCC)C1c1cccc(OC)c1OCC#CCN1CCN(C)CC1`, the inhibition result in assay [1] is “inactive”.

`CCOC(=O)C1=C(C)NC(C)=C(C(=O)OCC)C1c1cccc(OC)c1OCc1cn(CC(=O)Nc2nnc(C(F)(F)F)s2)nn1`: the IC50 in the assay with HEK293 is above 1000 µM; in assay [2], 0.409 µM; in the assay on A549, above 1000 µM. In addition, the inhibition entry in assay [1] is “Dose-dependent effect”.

`COc1cccc2c1C(=O)c1c(O)c3c(c(O)c1C2=O)C[C@@](O)(C(=O)CO)C[C@@H]3O[C@H]1C[C@H](N)[C@H](O)[C@H](C)O1` [DOXORUBICIN]: the figures for the IC50 in the assay on HEK293 and with A549 were 0.69 µM and 2.6 µM, respectively.

As for `CCOC(=O)C1=C(C)NC(C)=C(C(=O)OCC)C1c1cc(Br)cc(Br)c1OCC#CCN1CCN(CCO)CC1`, the IC50 is above 1000 µM in the assay on HEK293, 0.928 µM in assay [2] and above 1000 µM in the assay with A549. Moreover, the inhibition entry in assay [1] was “Dose-dependent effect”.

As for `CCOC(=O)C1=C(C)NC(C)=C(C(=O)OCC)C1c1cccc(OC)c1OCC#CCN1CCOCC1`, the inhibition entry in assay [1] is “inactive”.

Consider `CCOC(=O)C1=C(C)NC(C)=C(C(=O)OCC)C1c1cccc(OC)c1OCc1cn(CCC(F)(F)C(F)(F)C(F)(F)C(F)(F)C(F)(F)C(F)(F)C(F)(F)C(F)(F)F)nn1`, for which the IC50 in the assay with HEK293 was above 1000 µM; in assay [2], 0.653 µM; in the assay with A549 it was above 1000 µM. Further, the inhibition entry in assay [1] was “Dose-dependent effect”.

`CCOC(=O)C1=C(C)NC(C)=C(C(=O)OCC)C1c1cccc(OC)c1OCC#CCN1CCCC1`: in assay [1], the inhibition result is “inactive”.

`NCCCC[C@H](N[C@@H](CCc1ccccc1)C(=O)O)C(=O)N1CCC[C@H]1C(=O)O` [LISINOPRIL ANHYDROUS]: the IC50 in assay [2] turned out to be 0.281 µM.

Regarding `CCOC(=O)C1=C(C)NC(C)=C(C(=O)OCC)C1c1cc(Br)cc(Br)c1OCc1cn(CC(=O)NCCC(=O)O)nn1`, the inhibition entry in assay [1] was “inactive”.

On to `CCOC(=O)C1=C(C)NC(C)=C(C(=O)OCC)C1c1cccc(OC)c1OCC#CCN1CCC(C(=O)OCC)CC1`, for which, in assay [1], the inhibition entry was “inactive”.

As to `CCOC(=O)C1=C(C)NC(C)=C(C(=O)OCC)C1c1cc(Br)ccc1OCc1cn(CC(=O)Nc2nnc(C(F)(F)F)s2)nn1`, in assay [1], the inhibition result is “inactive”.

With `CCOC(=O)C1=C(C)NC(C)=C(C(=O)OCC)C1c1cc(Br)ccc1OCc1cn(CC(=O)NC2CCCCC2)nn1`, the inhibition result in assay [1] is “inactive”.

As to `CCOC(=O)C1=C(C)NC(C)=C(C(=O)OCC)C1c1cc(Br)cc(Br)c1OCC#CCN1CCN(c2ccccn2)CC1`, in assay [1], the inhibition result was “inactive”.

As to `CCOC(=O)C1=C(C)NC(C)=C(C(=O)OCC)C1c1cccc(OC)c1OCc1cn(CC(=O)Nc2nc3ccc(F)cc3s2)nn1`, the concentration for half-maximal inhibition (IC50) with HEK293 is above 1000 µM; in assay [2], 0.713 µM; in the assay with A549, above 1000 µM. Besides, in assay [1], the inhibition entry was “Dose-dependent effect”.

`CCOC(=O)C1=C(C)NC(C)=C(C(=O)OCC)C1c1cc(Br)cc(Br)c1OCc1cn(CC(=O)Nc2ccc(SC(F)(F)F)cc2)nn1`: the inhibition entry in assay [1] is “inactive”.

Consider `CCOC(=O)C1=C(C)NC(C)=C(C(=O)OCC)C1c1cc(Br)cc(Br)c1OCc1cn(CC(=O)Nc2cccc(C(=O)O)c2)nn1`, for which, in assay [1], the inhibition result was “inactive”.

For the compound `CCOC(=O)C1=C(C)NC(C)=C(C(=O)OCC)C1c1cc(Br)cc(Br)c1OCc1cn(CC(=O)NCc2ccc(OC(F)(F)F)cc2)nn1`, in assay [1], the inhibition entry is “inactive”.

For orientation: IC50 means the concentration needed to halve the response being measured.

The values are drawn from ChEMBL document CHEMBL3351336, “Synthesis and evaluation of novel triazoles and mannich bases functionalized 1,4-dihydropyridine as angiotensin converting enzyme (ACE) inhibitors” (Bioorg Med Chem, 2014).
